Measurements from article PMC8154199 (JACS Au, 2021).

Columns and labels:
[1] = tested on: P. falciparum strain Dd2; assay: Growth inhibition assay with highly synchronized P. falciparum, SYBR green; type: cell-based; conditions: Plasmodium falciparum, DD2, 72 h, read-out: IC50 P. falciparum Dd2
[2] = CID-ESI-MS stability of heme-drug complexes; type: binding; conditions: 4-heme m/z 960.2; AQ-heme m/z 971.3; CQ-heme m/z 935.4
Outline: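 Hematin was made fresh from hemin in 50% ammonia. Test compound stock was in ACN or water. Hematin and compound were mixed equimolar at 100 μM in CH3CN/H2O (50:50), then diluted to 50 μM in ACN/H2O/HCOOH (50:50:1). Samples were infused at 5 μL·min–1 into an orthogonal ESI-TOF. CID used capillary exit (cone) voltage 120–400 V in 20 V steps, and adduct stability responses were plotted against voltage.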

[3] = Probe solubility in aqueous ACN by absorbance kinetics; type: physicochemical; conditions: aqueous ACN solutions (Figure S16)
Outline: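 Solubility was assessed in 2% ACN by spectrophotometric absorbance kinetics over decreasing test compound concentrations, starting at 20 μM.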

[4] = tested on: human fibroblasts hMRC-5; assay: Toxicity against human fibroblasts hMRC-5; type: cell-based; conditions: Fibroblast, read-out: IC50 hMRC-5

Row | SMILES | IC50 [1] [nM] | residual complex at high fragmentor voltage (ion abundance) [2] | solubility sequence, from the less to the most soluble [3] | IC50 [4] [nM]
1 | CCN(CC)CCCC(C)Nc1ccnc2cc(Cl)ccc12 (centres unmarked) [chloroquine, reference compound] | 189 | did not show a residual covalent adduct |  | 
2 | CN(C)c1ccc2nc3ccc(=[N+](C)C)cc-3sc2c1 [methylene blue, reference compound] | 7 |  |  | 
3 | C#Cc1ccc(C(=O)C2=C(C)C(=O)c3ccccc3C2=O)cc1 [probe 7] | 1810 ± 302 |  | probe 10 < probe 8 ≈ probe 7 < probe 9 | 20500
4 | C#Cc1ccc(CC2=C(C)C(=O)c3ccccc3C2=O)cc1 [probe 11, 2-(4-ethynylbenzyl)-3-methylnaphthalene-1,4-dione] | 49 ± 15 |  |  | > 64000
